Key:
[1] = biological target: T1, 17-beta-hydroxysteroid dehydrogenase type 1 (Homo sapiens, UniProt P14061); assay: Inhibition of human placenta cytosolic 17betaHSD1 using [3H]E1 as substrate after 10 mins by radioflow detection assay
T1 sequence (P14061 whole entry): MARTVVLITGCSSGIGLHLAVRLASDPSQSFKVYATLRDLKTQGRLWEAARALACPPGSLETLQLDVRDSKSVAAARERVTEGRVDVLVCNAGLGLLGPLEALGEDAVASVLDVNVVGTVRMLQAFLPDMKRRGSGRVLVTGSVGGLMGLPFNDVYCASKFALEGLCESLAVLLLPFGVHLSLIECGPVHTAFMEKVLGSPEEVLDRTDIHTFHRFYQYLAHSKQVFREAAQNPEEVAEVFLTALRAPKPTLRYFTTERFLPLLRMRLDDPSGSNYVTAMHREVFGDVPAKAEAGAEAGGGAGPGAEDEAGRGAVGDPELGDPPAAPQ
Procedure, shortened: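 Cytosolic 17β-HSD1 from fresh human placenta, obtained by ammonium sulfate precipitation. Incubated at 37 °C in 50 mM phosphate buffer with 20% glycerol and EDTA, with NADH 500 μM and compound (DMSO 1% final). Started with unlabeled + [3H]-E1 (500 nM final), stopped after 10 min with HgCl2, ether-extracted. E1/E2 quantified by radioflow HPLC as % conversion. At least three independent experiments.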

[2] = biological target: T1, 17-beta-hydroxysteroid dehydrogenase type 1; assay: Inhibition of 17betaHSD1 in human T47D cells using [3H]E1 as substrate incubated for 30 mins prior to substrate addition measured after 30 mins by radioflow detection assay; assay type: cell-based
Procedure, shortened: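 T47D cells kept in RPMI 1640 with 10% FCS, glutamine, insulin-zinc, pyruvate, antibiotics. Seeded at 5 × 10^5 cells/well in DMEM with FCS, switched to serum-free DMEM after 24 h. Compound added in DMSO (1% final), 30 min preincubation at 37 °C, 5% CO2. Then unlabeled + [3H]-E1 (50 nM final) for 30 min. Steroids extracted into diethylether. Mean of three determinations.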

Callithrix jacchus [3] = species on record: Callithrix jacchus; assay: Inhibition of mormoset placenta microsomal 17betaHSD2 using [3H]E2 as substrate at 50 nM after 20 mins by radioflow detection assay
[4] = biological target: T2, Estrogen receptor (Homo sapiens) (UniProt P03372); assay: Relative binding affinity to human recombinant ERalpha receptor using [3H]E2 as substrate after 1 hr by liquid scintillation counting relative to E2
T2 sequence (whole entry): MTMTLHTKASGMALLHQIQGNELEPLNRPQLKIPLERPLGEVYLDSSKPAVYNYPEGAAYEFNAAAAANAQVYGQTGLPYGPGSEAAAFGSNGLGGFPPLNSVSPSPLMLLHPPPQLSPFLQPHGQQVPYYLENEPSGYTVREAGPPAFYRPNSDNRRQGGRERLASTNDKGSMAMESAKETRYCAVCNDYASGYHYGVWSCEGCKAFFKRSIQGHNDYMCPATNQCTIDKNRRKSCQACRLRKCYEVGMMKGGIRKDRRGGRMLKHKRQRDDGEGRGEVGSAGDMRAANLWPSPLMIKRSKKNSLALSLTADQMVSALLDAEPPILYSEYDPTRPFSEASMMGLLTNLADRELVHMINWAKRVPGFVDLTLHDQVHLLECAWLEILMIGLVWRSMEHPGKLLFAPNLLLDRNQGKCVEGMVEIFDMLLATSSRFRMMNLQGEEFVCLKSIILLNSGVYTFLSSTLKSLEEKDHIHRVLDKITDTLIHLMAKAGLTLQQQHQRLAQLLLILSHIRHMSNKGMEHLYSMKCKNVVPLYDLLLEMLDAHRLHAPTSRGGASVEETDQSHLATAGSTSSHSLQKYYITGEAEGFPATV
Procedure, shortened: (§1)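 Recombinant human ERα or ERβ (0.25 pmol) incubated 1 h at rt with [3H]-E2 (10 nM) and compound in DMSO (5% final). Nonspecific binding defined with diethylstilbestrol 10 μM. Bound complex captured on hydroxyapatite, washed, resuspended in ethanol, counted by liquid scintillation. Concentrations displacing 50% of bound label compared with E2, which is set at 100%.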

[5] = biological target: T3, 17-beta-hydroxysteroid dehydrogenase type 1 (Homo sapiens) (UniProt P14061); assay: Inhibition of human placenta cytosolic 17betaHSD1 using [3H]E1 as substrate at 10 nM after 10 mins by radioflow detection assay
T3 sequence (whole entry): T1 sequence (P14061 whole entry)

[6] = biological target: T4, 17-beta-hydroxysteroid dehydrogenase type 2 (Homo sapiens, UniProt P37059); assay: Inhibition of human placenta microsomal 17betaHSD2 using [3H]E2 as substrate after 20 mins by radioflow detection assay
T4 sequence (P37059 whole entry): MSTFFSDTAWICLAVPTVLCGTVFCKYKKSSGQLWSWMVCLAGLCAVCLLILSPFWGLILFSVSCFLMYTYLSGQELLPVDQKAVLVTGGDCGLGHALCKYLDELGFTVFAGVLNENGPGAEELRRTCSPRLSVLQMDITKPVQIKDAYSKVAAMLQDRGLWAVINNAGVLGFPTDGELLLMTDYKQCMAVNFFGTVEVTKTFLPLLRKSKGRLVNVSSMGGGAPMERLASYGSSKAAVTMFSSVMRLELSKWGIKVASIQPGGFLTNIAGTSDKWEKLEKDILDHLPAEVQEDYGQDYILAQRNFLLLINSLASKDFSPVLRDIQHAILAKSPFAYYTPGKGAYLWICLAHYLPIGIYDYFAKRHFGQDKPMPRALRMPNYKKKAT
Procedure, shortened: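 Microsomal (pellet) fraction of fresh human placenta incubated with NAD+ 1500 μM, compound, and unlabeled + [3H]-E2 (500 nM final) for 20 min at 37 °C. Stopped with 1 mM HgCl2, ether-extracted. Steroids separated by HPLC with radioflow detection, conversion computed. Mean of three determinations.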

Callithrix jacchus [7] = species on record: Callithrix jacchus; assay: Inhibition of mormoset placenta cytosolic 17betaHSD1 using [3H]E1 as substrate at 50 nM after 10 mins by radioflow detection assay
[8] = biological target: Estrogen receptor beta (Homo sapiens) (UniProt Q92731); assay: Relative binding affinity to human recombinant ERbeta receptor using [3H]E2 as substrate after 1 hr by liquid scintillation counting relative to E2; procedure, shortened: as §1
Chain of Estrogen receptor beta (Homo sapiens) (Q92731 whole entry): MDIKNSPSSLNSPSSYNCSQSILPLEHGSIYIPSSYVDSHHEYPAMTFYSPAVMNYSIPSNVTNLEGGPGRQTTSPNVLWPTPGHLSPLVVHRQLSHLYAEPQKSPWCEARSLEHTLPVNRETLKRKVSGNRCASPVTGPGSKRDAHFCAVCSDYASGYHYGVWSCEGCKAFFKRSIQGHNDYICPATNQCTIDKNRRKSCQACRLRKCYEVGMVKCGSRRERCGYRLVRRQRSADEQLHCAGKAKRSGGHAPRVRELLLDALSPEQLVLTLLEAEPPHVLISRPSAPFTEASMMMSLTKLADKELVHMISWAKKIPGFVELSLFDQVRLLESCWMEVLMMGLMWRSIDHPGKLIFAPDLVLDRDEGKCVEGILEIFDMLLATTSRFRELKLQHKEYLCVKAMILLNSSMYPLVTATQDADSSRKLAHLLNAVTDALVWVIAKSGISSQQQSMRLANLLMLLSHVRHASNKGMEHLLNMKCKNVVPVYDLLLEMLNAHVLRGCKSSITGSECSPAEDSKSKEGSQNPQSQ

| SMILES | IC50 [1] [nM] | IC50 [2] [nM] | inhibition (Callithrix jacchus [3]) [%] | RBA [4] [%] | inhibition [5] [%] | IC50 [6] [nM] | inhibition (Callithrix jacchus [7]) [%] | RBA [8] [%] |
| --- | --- | --- | --- | --- | --- | --- | --- | --- |
| O=S(=O)(Nc1cccc(-c2c(O)ccc3cc(-c4cccc(O)c4)ccc23)c1)c1cccs1 | 28 | 316 | 18 | < 0.1 | > 30 | 1100 | 25 | < 0.1 |
| O=S(=O)(Nc1cccc(-c2c(O)ccc3cc(-c4cccc(O)c4)ccc23)c1)c1ccc(F)cc1 | 53 | 637 | 20 | < 0.1 |  | 834 | 24 | < 0.1 |
| Cc1ccccc1S(=O)(=O)Nc1cccc(-c2c(O)ccc3cc(-c4cccc(O)c4)ccc23)c1 | 31 | 525 | < 10 | < 0.1 |  | 188 | 20 | < 0.1 |
| Cc1cccc(S(=O)(=O)Nc2cccc(-c3c(O)ccc4cc(-c5cccc(O)c5)ccc34)c2)c1 | 33 | 440 | 11 | < 0.1 |  | 446 | < 10 | < 0.1 |
| O=[N+]([O-])c1cccc(S(=O)(=O)Nc2cccc(-c3c(O)ccc4cc(-c5cccc(O)c5)ccc34)c2)c1 | 20 | 396 | 17 | < 0.1 | > 30 | 374 | 16 | < 0.1 |
| O=[N+]([O-])c1ccc(S(=O)(=O)Nc2cccc(-c3c(O)ccc4cc(-c5cccc(O)c5)ccc34)c2)c([N+](=O)[O-])c1 | 690 |  | 36 | < 0.1 |  | 371 | 16 | < 0.1 |
| O=S(=O)(Nc1cccc(-c2c(O)ccc3cc(-c4cccc(O)c4)ccc23)c1)c1ccc2ncccc2c1 | 92 | 498 | 13 | < 0.1 | > 30 | 535 | 38 | < 0.1 |
| O=S(=O)(Nc1cccc(-c2c(O)ccc3cc(-c4cccc(O)c4)ccc23)c1)c1ccc(Br)cc1OC(F)(F)F | 74 |  | < 10 | < 0.1 | > 30 | 213 | < 10 | < 0.1 |
| O=S(=O)(Nc1cccc(-c2c(O)ccc3cc(-c4cccc(O)c4)ccc23)c1)c1ccc(O)cc1 | 19 | 1010 | 30 | < 0.1 |  | 352 | < 10 | < 0.1 |
| O=S(=O)(Nc1cccc(-c2c(O)ccc3cc(-c4cccc(O)c4)ccc23)c1)c1ccccc1F | 29 | 429 | < 10 | < 0.1 |  | 749 | 19 | < 0.1 |
| O=S(=O)(c1ccccc1)n1ccc2ccc(-c3c(O)ccc4cc(-c5cccc(O)c5)ccc34)cc21 | 519 |  | 12 |  |  | 996 | 14 |  |
| O=[N+]([O-])c1ccccc1S(=O)(=O)Nc1cccc(-c2c(O)ccc3cc(-c4cccc(O)c4)ccc23)c1 | 17 | 462 | 21 | < 0.1 | > 30 | 238 | < 10 | < 0.1 |
| O=S(=O)(c1ccccc1)n1ccc2c(-c3c(O)ccc4cc(-c5cccc(O)c5)ccc34)cccc21 | 32 | 1100 | 43 | < 0.1 |  | 391 | 79 | < 0.1 |
| O=[N+]([O-])c1ccc(S(=O)(=O)Nc2cccc(-c3c(O)ccc4cc(-c5cccc(O)c5)ccc34)c2)cc1 | 49 | 753 | 13 | < 0.1 | > 30 | 1060 | 28 | < 0.1 |
| Cc1ccc(S(=O)(=O)Nc2cccc(-c3c(O)ccc4cc(-c5cccc(O)c5)ccc34)c2)cc1 | 35 | 633 | 11 | < 0.1 |  | 367 | < 10 | < 0.1 |
| N#Cc1ccc(S(=O)(=O)Nc2cccc(-c3c(O)ccc4cc(-c5cccc(O)c5)ccc34)c2)cc1 | 25 | 555 | 30 | < 0.1 |  | 825 | 25 | < 0.1 |
| CC(=O)Nc1ccc(S(=O)(=O)Nc2cccc(-c3c(O)ccc4cc(-c5cccc(O)c5)ccc34)c2)cc1 | 12 | 240 | < 10 | < 0.1 |  | 408 | 31 | < 0.1 |
| O=S(=O)(Nc1cccc(-c2c(O)ccc3cc(-c4cccc(O)c4)ccc23)c1)c1cccc(F)c1 | 22 | 462 | 33 | < 0.1 | > 30 | 396 | < 10 | < 0.1 |
| N#Cc1cccc(S(=O)(=O)Nc2cccc(-c3c(O)ccc4cc(-c5cccc(O)c5)ccc34)c2)c1 | 30 | 402 | < 10 | < 0.1 | > 30 | 607 | 11 | < 0.1 |
| O=S(=O)(Nc1cccc(-c2c(O)ccc3cc(-c4cccc(O)c4)ccc23)c1)c1cc(F)c(Br)cc1F | 46 | 646 | 17 | < 0.1 | > 30 | 223 | 14 | < 0.1 |
